Experiment [1] addresses Dual serine/threonine and tyrosine protein kinase (Homo sapiens) (UniProt Q6XUX3). Briefly: Binding affinity to wild-type human full length RIPK5 (M1 to T929 residues) expressed in mammalian expression system assessed as residual binding level at 1 uM by Kinomescan method relative to control. An outline of the steps: (§1)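 Single-concentration KINOMEscan (DiscoverX) binding screen at 1 μM against a panel of 468 purified kinases and mutants. The read-out is binding relative to control.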

Experiment [2] addresses Serine/threonine-protein kinase 36 (Homo sapiens) (UniProt Q9NRP7). Briefly: Binding affinity to wild-type human partial length STK36 (M1 to T271 residues) expressed in bacterial expression system assessed as residual binding level at 1 uM by Kinomescan method relative to control.
The target of experiment [3] is G protein-coupled receptor kinase 4 (Homo sapiens) (UniProt P32298). Briefly: Binding affinity to wild-type human full length GRK4 (M1 to C578 residues) expressed in bacterial expression system assessed as residual binding level at 1 uM by Kinomescan method relative to control. An outline of the steps:
(§2)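 Single-concentration (1 μM) competition-binding screen run by KINOMEscan against a panel of 468 purified kinases and mutants. The read-out is the relative binding activity of the test compound to each kinase.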

The target of experiment [4] is Phosphatidylinositol 3-kinase catalytic subunit type 3 (Homo sapiens) (UniProt Q8NEB9). Briefly: Binding affinity to wild-type human partial length VPS34 (S282 to H879 residues) expressed in mammalian expression system assessed as residual binding level at 1 uM by Kinomescan method relative to control.
The target in experiment [5] is Atypical kinase COQ8A, mitochondrial (Homo sapiens) (UniProt Q8NI60). Briefly: Binding affinity to wild-type human full length ADCK3 (M280 to Q647 residues) expressed in bacterial expression system assessed as residual binding level at 1 uM by Kinomescan method relative to control. In short, it runs like this: as §2
The target in experiment [6] is Ribosomal protein S6 kinase alpha-6 (Homo sapiens) (UniProt Q9UK32). Briefly: Binding affinity to wild-type human partial length C-terminal RSK4 kinase domain 2 (I401 to Y711 residues) expressed in bacterial expression system assessed as residual binding level at 1 uM by Kinomescan method relative to control.
For experiment [7], the target named is Aurora kinase B (Homo sapiens) (UniProt Q96GD4). Briefly: Binding affinity to wild-type human partial length AURKB (D25 to A303 residues) expressed in mammalian expression system assessed as residual binding level at 1 uM by Kinomescan method relative to control. In short, it runs like this: as §1
Experiment [8] has as its target Ephrin type-B receptor 4 (Homo sapiens) (UniProt P54760). Briefly: Binding affinity to wild-type human partial length EPHB4 (H585 to G892 residues) expressed in bacterial expression system assessed as residual binding level at 1 uM by Kinomescan method relative to control.
Experiment [9] has as its target Homeodomain-interacting protein kinase 4 (Homo sapiens) (UniProt Q8NE63). Briefly: Binding affinity to wild-type human partial length HIPK4 (M1 to V384 residues) expressed in bacterial expression system assessed as residual binding level at 1 uM by Kinomescan method relative to control. In short, it runs like this:
(§3)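 Kinome-wide competition binding screen against a panel of 468 purified kinases/mutants, with the test compound at a single concentration of 1 μM. Read-out is the relative binding activity of each kinase in the presence of compound.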

Experiment [10] deals with Ephrin type-B receptor 2 (Homo sapiens) (UniProt P29323). Briefly: Binding affinity to wild-type human partial length EPHB2 (I597 to L902 residues) expressed in bacterial expression system assessed as residual binding level at 1 uM by Kinomescan method relative to control.
Experiment [11] deals with Myotonin-protein kinase (Homo sapiens) (UniProt Q09013). Briefly: Binding affinity to wild-type human partial length DMPK (V47 to V415 residues) expressed in bacterial expression system assessed as residual binding level at 1 uM by Kinomescan method relative to control. In short, it runs like this:
as §3

Experiment [12] deals with MAP/microtubule affinity-regulating kinase 4 (Homo sapiens) (UniProt Q96L34). Briefly: Binding affinity to wild-type human partial length MARK4 (K29 to G340 residues) expressed in bacterial expression system assessed as residual binding level at 1 uM by Kinomescan method relative to control.
Experiment [13] addresses Dual specificity mitogen-activated protein kinase kinase 6 (Homo sapiens) (UniProt P52564). Briefly: Binding affinity to wild-type human partial length MEK6 (K36 to D334 residues) expressed in bacterial expression system assessed as residual binding level at 1 uM by Kinomescan method relative to control.
The target of experiment [14] is Cyclin-G-associated kinase (Homo sapiens) (UniProt O14976). Briefly: Binding affinity to wild-type human partial length GAK (G13 to Y338 residues) expressed in bacterial expression system assessed as residual binding level at 1 uM by Kinomescan method relative to control. An outline of the steps: as §3
The target in experiment [15] is Serine/threonine-protein kinase Nek1 (Homo sapiens) (UniProt Q96PY6). Briefly: Binding affinity to wild-type human partial length NEK1 (M1 to K278 residues) expressed in bacterial expression system assessed as residual binding level at 1 uM by Kinomescan method relative to control.
The target in experiment [16] is Platelet-derived growth factor receptor alpha (Homo sapiens, UniProt P16234). Briefly: Inhibition of PDGFRalpha autophosphorylation at Y849 residue in human EOL-1 cells up to 300 nM after 2 hrs by Western blot analysis. Type of experiment: cell-based. In general terms: Immunoblotting shows a protein as a band on a membrane.
Another experiment relates to NCI-H1703. Briefly: Induction of apoptosis in human NCI-H1703 cells assessed as cleaved caspase3 expression level after 72 hrs in presence of PDGF-AA by Western blot analysis. Type of experiment: functional, cell-based. An outline of the steps: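 Cells exposed to compound or DMSO for the stated periods, then lysed and immunoblotted for PARP and caspase-3 cleavage, with β-actin as loading control. NCI-H1703 stimulation used PDGF AA at 100 ng/mL.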

In experiment [17] the target is Serine/threonine-protein kinase 32B (Homo sapiens) (UniProt Q9NY57). Briefly: Binding affinity to wild-type human full length YANK2 (M1 to S414 residues) expressed in bacterial expression system assessed as residual binding level at 1 uM by Kinomescan method relative to control. An outline of the steps: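 KINOMEscan competition binding against 468 purified kinases/mutants, test compound at 1 µM; residual binding relative to control.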

In experiment [18] the target is Leukocyte tyrosine kinase receptor (Homo sapiens) (UniProt P29376). Briefly: Binding affinity to wild-type human partial length LTK (P422 to S744 residues) expressed in bacterial expression system assessed as residual binding level at 1 uM by Kinomescan method relative to control. In short, it runs like this:
as §3

Experiment [19] concerns the target Ephrin type-B receptor 3 (Homo sapiens) (UniProt P54753). Briefly: Binding affinity to wild-type human partial length EPHB3 (Q599 to T928 residues) expressed in bacterial expression system assessed as residual binding level at 1 uM by Kinomescan method relative to control. An outline of the steps:
as §3

Experiment [20] concerns the target Mitogen-activated protein kinase 4 (Homo sapiens) (UniProt P31152). Briefly: Binding affinity to wild-type human partial length ERK4 (M1 to L365 residues) expressed in bacterial expression system assessed as residual binding level at 1 uM by Kinomescan method relative to control. In short, it runs like this:
as §3

For experiment [21], the target named is Interleukin-1 receptor-associated kinase 3 (Homo sapiens) (UniProt Q9Y616). Briefly: Binding affinity to wild-type human partial length IRAK3 (V147 to E596 residues) expressed in bacterial expression system assessed as residual binding level at 1 uM by Kinomescan method relative to control.

SMILES strings stand for the structures. The source made the active and inactive calls. The rule behind the calls is not given here.

Chain of Ephrin type-B receptor 2 (Homo sapiens) (P29323 whole entry, the tested form may be a part): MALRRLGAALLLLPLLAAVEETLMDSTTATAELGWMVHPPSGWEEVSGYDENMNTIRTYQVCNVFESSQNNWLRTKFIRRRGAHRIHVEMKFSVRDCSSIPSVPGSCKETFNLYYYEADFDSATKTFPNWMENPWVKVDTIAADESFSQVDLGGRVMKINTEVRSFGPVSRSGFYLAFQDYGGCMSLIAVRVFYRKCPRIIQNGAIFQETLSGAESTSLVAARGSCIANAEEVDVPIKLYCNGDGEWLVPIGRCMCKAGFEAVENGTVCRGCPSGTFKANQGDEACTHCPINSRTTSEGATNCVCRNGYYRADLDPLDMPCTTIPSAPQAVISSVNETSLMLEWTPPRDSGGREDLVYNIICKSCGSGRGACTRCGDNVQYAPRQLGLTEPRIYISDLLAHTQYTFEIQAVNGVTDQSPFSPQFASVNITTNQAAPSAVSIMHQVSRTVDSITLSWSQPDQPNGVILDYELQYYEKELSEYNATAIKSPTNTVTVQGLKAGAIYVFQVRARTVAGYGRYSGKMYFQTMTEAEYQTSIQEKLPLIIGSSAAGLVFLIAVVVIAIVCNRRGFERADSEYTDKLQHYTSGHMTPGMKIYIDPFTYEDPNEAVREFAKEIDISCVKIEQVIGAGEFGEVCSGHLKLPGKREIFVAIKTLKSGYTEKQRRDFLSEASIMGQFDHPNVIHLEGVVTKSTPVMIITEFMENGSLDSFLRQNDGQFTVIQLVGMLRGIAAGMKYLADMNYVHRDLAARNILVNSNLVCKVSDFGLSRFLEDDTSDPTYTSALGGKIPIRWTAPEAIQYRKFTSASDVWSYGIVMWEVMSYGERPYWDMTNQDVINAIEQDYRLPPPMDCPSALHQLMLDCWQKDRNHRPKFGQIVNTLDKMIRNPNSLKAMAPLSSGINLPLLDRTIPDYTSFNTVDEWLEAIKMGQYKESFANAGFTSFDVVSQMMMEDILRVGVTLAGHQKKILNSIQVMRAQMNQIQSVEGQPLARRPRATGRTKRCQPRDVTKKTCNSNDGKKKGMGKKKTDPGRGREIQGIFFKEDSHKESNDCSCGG
Chain of G protein-coupled receptor kinase 4 (Homo sapiens) (P32298 whole entry, looked up, the tested form may be a part): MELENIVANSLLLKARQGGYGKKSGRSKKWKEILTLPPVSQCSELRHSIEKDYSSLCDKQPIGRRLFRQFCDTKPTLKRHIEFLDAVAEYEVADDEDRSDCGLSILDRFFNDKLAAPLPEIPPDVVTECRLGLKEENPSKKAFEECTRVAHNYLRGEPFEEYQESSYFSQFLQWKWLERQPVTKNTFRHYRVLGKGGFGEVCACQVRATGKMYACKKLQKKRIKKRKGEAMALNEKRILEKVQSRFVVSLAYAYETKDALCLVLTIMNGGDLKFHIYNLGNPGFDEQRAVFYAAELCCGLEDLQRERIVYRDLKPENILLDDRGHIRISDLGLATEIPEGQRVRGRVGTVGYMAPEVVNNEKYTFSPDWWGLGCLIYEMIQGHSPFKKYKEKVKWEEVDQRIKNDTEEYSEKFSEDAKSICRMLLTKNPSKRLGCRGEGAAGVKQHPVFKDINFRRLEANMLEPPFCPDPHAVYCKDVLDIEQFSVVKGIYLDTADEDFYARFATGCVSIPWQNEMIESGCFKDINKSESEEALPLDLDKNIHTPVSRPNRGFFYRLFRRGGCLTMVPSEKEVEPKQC
Chain of Ephrin type-B receptor 4 (Homo sapiens) (P54760 whole entry, the tested form may be a part): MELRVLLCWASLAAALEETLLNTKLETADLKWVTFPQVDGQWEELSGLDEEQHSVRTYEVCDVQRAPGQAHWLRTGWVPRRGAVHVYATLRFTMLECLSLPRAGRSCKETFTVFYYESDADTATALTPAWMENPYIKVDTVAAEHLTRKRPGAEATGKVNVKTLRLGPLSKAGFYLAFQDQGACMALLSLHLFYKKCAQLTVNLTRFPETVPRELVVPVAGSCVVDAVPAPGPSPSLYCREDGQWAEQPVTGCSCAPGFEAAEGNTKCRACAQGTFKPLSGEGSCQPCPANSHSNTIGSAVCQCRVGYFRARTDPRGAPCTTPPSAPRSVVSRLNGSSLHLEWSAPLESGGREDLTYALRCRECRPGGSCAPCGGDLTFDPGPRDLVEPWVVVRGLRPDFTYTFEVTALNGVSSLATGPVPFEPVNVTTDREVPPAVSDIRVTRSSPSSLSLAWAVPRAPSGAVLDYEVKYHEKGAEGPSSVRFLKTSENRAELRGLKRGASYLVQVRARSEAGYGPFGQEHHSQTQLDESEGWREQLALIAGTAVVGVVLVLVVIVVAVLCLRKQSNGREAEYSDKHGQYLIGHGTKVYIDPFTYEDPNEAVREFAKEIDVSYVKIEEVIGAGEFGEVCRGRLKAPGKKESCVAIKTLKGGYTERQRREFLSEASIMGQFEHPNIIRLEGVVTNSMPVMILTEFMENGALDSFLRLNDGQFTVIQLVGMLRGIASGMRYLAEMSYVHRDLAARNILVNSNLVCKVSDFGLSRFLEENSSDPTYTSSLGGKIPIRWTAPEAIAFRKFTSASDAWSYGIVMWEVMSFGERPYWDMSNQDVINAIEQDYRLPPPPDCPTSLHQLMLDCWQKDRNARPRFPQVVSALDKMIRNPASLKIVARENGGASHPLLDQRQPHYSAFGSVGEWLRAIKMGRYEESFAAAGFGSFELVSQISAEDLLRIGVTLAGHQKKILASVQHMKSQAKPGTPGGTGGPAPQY
Chain of Serine/threonine-protein kinase 36 (Homo sapiens) (Q9NRP7 whole entry, the tested form may be a part): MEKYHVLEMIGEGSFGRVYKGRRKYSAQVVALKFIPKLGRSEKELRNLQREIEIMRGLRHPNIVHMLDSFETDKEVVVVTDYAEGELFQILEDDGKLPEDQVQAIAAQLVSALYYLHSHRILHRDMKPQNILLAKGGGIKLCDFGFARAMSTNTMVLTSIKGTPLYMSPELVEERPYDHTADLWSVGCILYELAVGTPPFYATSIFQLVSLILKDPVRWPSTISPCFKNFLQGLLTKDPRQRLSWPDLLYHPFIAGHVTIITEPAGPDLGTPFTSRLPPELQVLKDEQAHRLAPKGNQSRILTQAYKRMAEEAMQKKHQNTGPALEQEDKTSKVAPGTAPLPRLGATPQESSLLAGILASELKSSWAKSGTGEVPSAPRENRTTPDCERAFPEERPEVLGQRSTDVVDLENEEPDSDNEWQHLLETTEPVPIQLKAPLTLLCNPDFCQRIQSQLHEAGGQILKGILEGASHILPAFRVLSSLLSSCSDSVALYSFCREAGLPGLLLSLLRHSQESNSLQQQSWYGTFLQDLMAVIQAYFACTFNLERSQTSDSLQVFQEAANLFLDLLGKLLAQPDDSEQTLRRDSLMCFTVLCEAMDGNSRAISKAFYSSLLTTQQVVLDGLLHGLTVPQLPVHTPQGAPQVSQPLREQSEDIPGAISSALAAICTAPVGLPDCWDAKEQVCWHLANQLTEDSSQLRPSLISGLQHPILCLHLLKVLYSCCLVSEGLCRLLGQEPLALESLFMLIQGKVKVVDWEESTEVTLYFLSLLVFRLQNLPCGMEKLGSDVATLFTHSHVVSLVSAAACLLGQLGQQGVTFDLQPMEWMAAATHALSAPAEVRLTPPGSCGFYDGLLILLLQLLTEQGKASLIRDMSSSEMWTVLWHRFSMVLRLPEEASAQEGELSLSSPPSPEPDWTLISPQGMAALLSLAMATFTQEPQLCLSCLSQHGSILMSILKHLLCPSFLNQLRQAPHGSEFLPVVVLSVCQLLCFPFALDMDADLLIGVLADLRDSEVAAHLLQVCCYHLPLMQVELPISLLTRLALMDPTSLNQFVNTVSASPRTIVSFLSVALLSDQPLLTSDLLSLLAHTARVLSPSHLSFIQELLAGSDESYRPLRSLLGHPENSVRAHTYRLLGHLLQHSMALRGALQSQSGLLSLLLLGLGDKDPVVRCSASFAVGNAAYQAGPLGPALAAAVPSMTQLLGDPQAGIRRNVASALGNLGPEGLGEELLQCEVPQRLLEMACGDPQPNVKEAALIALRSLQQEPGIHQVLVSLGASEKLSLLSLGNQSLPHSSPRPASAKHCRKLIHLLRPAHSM
Chain of Dual specificity mitogen-activated protein kinase kinase 6 (Homo sapiens) (P52564 whole entry, the tested form may be a part): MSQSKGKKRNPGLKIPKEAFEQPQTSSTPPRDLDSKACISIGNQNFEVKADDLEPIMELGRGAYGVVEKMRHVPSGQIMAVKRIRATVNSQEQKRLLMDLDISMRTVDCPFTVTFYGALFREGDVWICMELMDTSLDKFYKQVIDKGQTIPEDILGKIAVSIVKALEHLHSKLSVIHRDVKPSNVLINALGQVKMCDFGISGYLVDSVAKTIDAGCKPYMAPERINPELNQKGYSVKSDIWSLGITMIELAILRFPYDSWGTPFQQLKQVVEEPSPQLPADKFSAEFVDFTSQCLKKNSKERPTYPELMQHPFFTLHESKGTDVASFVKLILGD
Chain of Atypical kinase COQ8A, mitochondrial (Homo sapiens) (Q8NI60 163-647 limits assumed): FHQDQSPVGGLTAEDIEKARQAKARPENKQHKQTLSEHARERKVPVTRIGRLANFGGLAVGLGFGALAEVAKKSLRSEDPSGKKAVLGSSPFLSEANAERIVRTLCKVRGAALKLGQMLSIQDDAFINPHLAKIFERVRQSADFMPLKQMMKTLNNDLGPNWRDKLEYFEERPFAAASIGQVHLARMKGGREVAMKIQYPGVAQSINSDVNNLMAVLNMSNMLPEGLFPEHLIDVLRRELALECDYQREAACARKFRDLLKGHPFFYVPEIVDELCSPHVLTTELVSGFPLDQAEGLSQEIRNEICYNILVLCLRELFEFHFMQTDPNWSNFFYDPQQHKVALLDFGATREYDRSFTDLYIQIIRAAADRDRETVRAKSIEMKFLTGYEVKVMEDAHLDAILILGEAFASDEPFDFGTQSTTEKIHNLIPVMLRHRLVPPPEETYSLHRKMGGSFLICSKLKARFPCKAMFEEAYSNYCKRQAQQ

Take `Cc1ccc(NC(=O)c2ccc(CN(CCN(C)C)C(=O)c3cccnc3)cc2)cc1Nc1nccc(-c2cccnc2)n1`: the Activity in [1] came to 81%; in experiment [2], 97%; in experiment [3], 88%; in [4], 100%; in experiment [5], 100%; in experiment [6], 100%. Further, the Activity came out at 93% in [7]; 90% in [8]; 74% in experiment [9]; 100% in experiment [10]; 89% in experiment [11]; 90% in [12]. Besides, the Activity in [13] is 100%; in experiment [14], 82%; in [15], 100%; in experiment [17] it was 82%; in [18], 87%; in [19], 94%. The Activity in [20] stood at 89%; in experiment [21], 100%. Further, the inhibition entry in experiment [16] is “Active”. In the experiment with NCI-H1703, the outcome was Active.

The record behind these values is ChEMBL document CHEMBL4229344 (Eur J Med Chem, 2018).
